Rows were chosen to be rich in hits. Some 2.3% of all compounds tested hit in one or more screens of this group.
OXTR ag – agonists of human oxytocin receptor. P30559. hit rate 0.32% among 320,000. activation, % at 3 µM. CHO-OTR cells, Fluo-8 calcium fluorescence; normalized: DMSO 0%, oxytocin 100%;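 active = activation above the mean of all tested compounds plus 3 SD, cutoff set per screening run, cut at about 20% in these data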;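 note: peak over basal fluorescence ratio from a 100 s FLIPR kinetic read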
Target sequence (P30559 whole entry, looked up): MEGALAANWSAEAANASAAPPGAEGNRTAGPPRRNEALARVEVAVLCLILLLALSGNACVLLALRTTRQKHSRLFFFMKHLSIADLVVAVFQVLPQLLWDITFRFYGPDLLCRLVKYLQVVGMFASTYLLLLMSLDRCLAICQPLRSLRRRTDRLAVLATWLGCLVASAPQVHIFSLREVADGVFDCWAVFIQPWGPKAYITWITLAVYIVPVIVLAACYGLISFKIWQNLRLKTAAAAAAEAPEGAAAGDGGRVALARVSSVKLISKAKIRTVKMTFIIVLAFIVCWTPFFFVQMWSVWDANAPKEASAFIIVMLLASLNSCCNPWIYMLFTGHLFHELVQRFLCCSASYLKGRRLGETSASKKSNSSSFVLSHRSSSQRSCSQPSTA
OXTR potentiator – human OXTR potentiation | AID 2445 | CHO-OTR cells, Fluo-8 calcium fluorescence, potentiator mode; 0% = oxytocin EC15, 100% = EC100 | P30559 | activation, % at 3 µM | hit rate 0.061% among 320,000;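 active = activation above that plate's cutoff, the mean activation of tested compounds plus 3 SD, cut at about 6.6% in these data, passing the limit was not always enough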;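 note: 100% uses oxytocin at 75 nM as the full agonist control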
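test system = CHO-OTR cells, human receptor | compound = single-point 3.0 µM | schedule = 6 min compound pre-incubation at room temperature, 100 s kinetic read | signal = Fluo-8 no-wash calcium dye fluorescence, excitation 470-495 nm, emission 515-575 nm | repeats = single well per compound, singlicate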
TAAR1 agonist – agonists of human TAAR1; Q96RJ0; CHO RD-HGA16 TAAR1, Fluo-8 calcium fluorescence; vehicle wells 0%, saturating PEA agonist 100%; activation, % at 3 µM; hit rate 0.99% among 360,000; AID 624467;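 active = activation above the mean activation of all test compounds in the run plus 3 SD, cut at about 38% in these data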
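Benchmarks: low control DMSO, high control PEA (EC100); System: CHO RD-HGA16 cells carrying human TAAR1 plus Gα16; Detection: Fluo-8 fluorescence, 5 s baseline then 140 s kinetic read; Schedule: 17-24 h plating, Fluo-8 75 min 37 °C, 30 min RT; Read-out basis: % activation from peak over basal fluorescence ratio, DMSO-to-PEA scaled.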
TAAR1 antagonist – human TAAR1 antagonism | hit rate 1.5% among 360,000 | inhibition, % at 3 µM | CHO RD-HGA16 TAAR1, Fluo-8 calcium fluorescence, antagonist | Q96RJ0 | AID 624466;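 active = inhibition above a per-plate cutoff, the mean inhibition of test compounds on that plate plus 3 SD, cut at about 49% in these data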;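 note: 0% = DMSO plus EC80 beta-PEA response and 100% = DMSO alone without agonist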
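System: RD-HGA16 CHO cells with stable hTAAR1 and Gα16 | Probe or stimulus: EC80 β-phenethylamine stimulus | Dosing: 3 µM, single point | Times: Dye loading 75 min at 37 °C, then 30 min room temperature | Measured by: Fluo-8 calcium-sensitive fluorescence | Read-out basis: % inhibition of agonist calcium response | Replicates: n of 1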
V1R ag counter – activates human V1a receptor in oxytocin agonist counter-screen; CHO-V1R cells, Fluo-8 calcium fluorescence, agonist mode; 0% DMSO, 100% 3 nM vasopressin; activation, % at 3 µM; hit rate 0.25% among 320,000; AID 2797;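 active = activation above the mean activation of all tested compounds plus 3 SD, per screening run, cut at about 20% in these data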;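 note: signal is peak over basal fluorescence ratio across a 100 second FLIPR read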
* marks the source's active call; other numbers are inactive results; . = no result given.

SMILES | OXTR ag | OXTR potentiator | TAAR1 agonist | TAAR1 antagonist | V1R ag counter
COc1ccc(/C=N/Nc2ccc([N+](=O)[O-])cc2)cc1O | 3 | -16 | 40* | 23 | 2
Cc1ccsc1CN(C)CC(=O)NCC(=O)Nc1ccc(F)cc1 | 1 | -10 | 2 | 6 | 0
COc1ccc(CCNCc2ccc(OCc3ccccc3)cc2)cc1 | 6 | -8 | 44* | -9 | 8
COc1ccc(Cn2c(SCc3ccc(C)cc3)nc3cc(OC)c(OC)cc3c2=N)cc1Cl | 3 | 1 | 41* | 1 | 3
CCCCNc1c(-c2cccc(-c3ccc(OC)cc3)c2)nc2cc(C)ccn12 | -1 | -9 | 8 | 55* | 0
OC(COc1ccc(Br)cc1)CN1CCC(Cc2ccccc2)CC1 (stereo not drawn) | 7 | -8 | 42* | -12 | 4
CN1CCN(C2CN(Cc3cn(Cc4ccc(Cl)cc4)nn3)S(=O)(=O)C2)CC1 (stereo not drawn) | . | . | 3 | -20 | .
COc1cc(NC(=O)c2cccc3c2C(=O)N(C2CCCCC2)C3)cc(OC)c1OC | -2 | -6 | 2 | 53* | 1
Fc1ccc(F)c(NC(=S)NCCc2ccccc2)c1 | -2 | -18 | 3 | 8 | 0
Cc1ccc(S(=O)(=O)N2CCN(C(=O)c3cc(=O)[nH]c4ccccc34)CC2)c(C)c1 | 0 | -3 | 20 | 51* | 3
COc1cccc(NC(=O)Cc2csc(NC(=O)Nc3ccccc3OC)n2)c1 | -1 | -11 | 12 | 56* | 0
COc1ccc(C2=Nn3c(nnc3-c3cc(C)[nH]n3)SC2)cc1 | -2 | 0 | -1 | -20 | 1
O=C(Nc1nc2c(s1)CN(Cc1ccccc1)CC2)c1cccc(S(=O)(=O)N2CCc3ccccc32)c1 | 1 | -13 | 38* | 21 | 4
COc1ccc(NC(=O)CS(=O)CC(=O)NCC2OCCc3ccccc32)cc1 (stereo not drawn) | -1 | -9 | 10 | -14 | -1
CCOC(=O)C1(CCCc2ccccc2)CCN(C(=O)CCCn2cncn2)CC1 | 1 | -9 | 8 | 4 | 1
CC(C)(C)OC(=O)N[C@@H](COCc1ccccc1)C(=O)N[C@@H](CO)[C@H](O)[C@@H]1C[C@@H]1C(=O)NC1CCCCC1 | -1 | -12 | -1 | -7 | -1
COc1ccc2cc(-c3cc(C(=O)OCC(=O)Nc4c(C)n(C)n(-c5ccccc5)c4=O)c4ccccc4n3)ccc2c1 | . | . | 13 | 66* | .
CCOc1ccc(S(=O)(=O)N/N=C\c2ccc3c(c2)OCO3)cc1 | . | . | -1 | 0 | .
CC(=O)NCCc1nc2ccccc2n1CCOc1ccccc1 | 2 | 1 | 39* | -23 | 1
Cc1ccc2nc(N(CCCN(C)C)C(=O)COc3ccc(Cl)cc3)sc2c1 | 9 | -2 | 45* | 10 | 2
COc1cccc2sc(N(CCCN(C)C)C(=O)c3ccc(S(=O)(=O)N4CCCc5ccccc54)cc3)nc12 | 7 | -14 | 40* | 23 | 8
COC(=O)Nc1ccc(S(=O)(=O)N2CCC(C(=O)N3CCCC(C)C3)CC2)cc1 (stereo not drawn) | 1 | -13 | 8 | 4 | 1
Cn1c(=O)c(C(=O)NNC(=O)c2ccc(Br)cc2)c(O)c2ccccc21 | 1 | -17 | 6 | 5 | 0
c1ccc(-c2nc3nc4ccccc4nc3n2CC2CCCO2)cc1 (stereo not drawn) | -2 | -6 | 22 | 51* | -2
CCCCCc1c(-c2ccc(OC)cc2)ncn1CCc1ccccc1OC | . | . | 14 | 61* | .
SMILES | OXTR ag | OXTR potentiator | TAAR1 agonist | TAAR1 antagonist | V1R ag counter
COc1ccc(C(C(N)=O)c2ncc(C(F)(F)F)cc2Cl)cc1 (stereo not drawn) | 0 | -5 | 16 | -3 | 0
O=C(NC(=S)NNC(=O)c1cccs1)c1ccccc1 | 1 | -8 | 37 | 28 | 2
COc1ccc(S(=O)(=O)N(C(C)=O)c2ccc(OC(C)=O)c3ccccc23)cc1[N+](=O)[O-] | 3 | -6 | 9 | 17 | 2
Cc1nn(-c2ccccc2)c(C)c1NC(=O)COC(=O)c1ccc(Cl)c(S(N)(=O)=O)c1 | 1 | -9 | 13 | 53* | 1
O=C(c1cn(Cc2ccccc2)nc1-c1cccnc1)N1CCc2ccccc2C1 | 0 | -4 | 4 | -5 | -1
CCC1CCCCN1C(=O)CSc1n[nH]c(N)n1 (stereo not drawn) | 2 | 4 | 3 | -12 | 1
Cc1ccnc(NC(=O)c2cccc(NC(=O)c3ccc(Cl)c(Cl)c3)c2)c1 | . | . | 14 | 54* | .
CCc1ccc2nc(N(CCCN(C)C)C(=O)c3ccc(S(=O)(=O)N(C)C4CCCCC4)cc3)sc2c1 | 16 | -14 | 39* | 51* | 17
CC(C)(C)c1ccc(C(=O)Nc2ccccc2NC(=O)c2ccco2)cc1 | -2 | -12 | 6 | 49* | -1
O=C(NCCN1CCOCC1)c1ccc2c(c1)N(Cc1ccc(Cl)cc1)C(=O)CS2 | 1 | -7 | 2 | -2 | 1
CC(=O)n1cc([C@@H]2C=C(C(=O)NCc3ccccc3)O[C@H](OCc3ccc(CO)cc3)C2)c2ccccc21 | 2 | -15 | 22 | 62* | 1
Fc1ccc(CNC(=S)NCc2ccccc2)cc1 | 0 | -9 | 1 | 13 | 2
CCN(CC)S(=O)(=O)c1ccc(C(=O)Nc2ccc(Cc3ccncc3)cc2)cc1 | 15 | -22 | 21 | 56* | 13
CC(C)C[C@H]1CN=C(N(C)C)N1CCc1cccc(F)c1 | 1 | -2 | 14 | 8 | 2
O=C1CCCCC1C(Nc1ccc(Br)cc1)c1ccccc1 (stereo not drawn) | -3 | -11 | 25 | 41 | -2
Cc1cc(C)nc(Nc2nc(C(N)Cc3ccc(F)cc3)cs2)n1 (stereo not drawn) | . | . | 28 | 2 | .
O=C(Nc1cccc(S(=O)(=O)N2CCOCC2)c1)c1cc(S(=O)(=O)N2CCOCC2)c(Cl)cc1Cl | . | . | 32 | 76* | .
Cc1ccc(C)c(N2CCN(C(=O)CCc3nc(-c4ccccc4C(F)(F)F)no3)CC2)c1 | . | . | 7 | 68* | .
Cc1cc(C(=O)Nc2cccc3c2O[C@H](CN(C)CC2CC2)[C@@H](C)CN([C@H](C)CO)C3=O)n(C)n1 | 1 | 3 | 43* | 14 | 0
COC(=O)c1ccc(NC(=O)Nc2cccc(F)c2)cc1 | 13 | -16 | 39* | 4 | 13
Cc1ccc(CNC(=O)c2ccccc2-n2cnnn2)cc1 | 1 | 0 | 1 | -11 | 0
O=C(c1cc(-c2cccs2)nc2ccccc12)N1CCN(c2ccccc2O)CC1 | 5 | -29 | 26 | 58* | 2
Oc1ccccc1OCC(O)c1ccccc1 (stereo not drawn) | 3 | -2 | 0 | -17 | 2
CCO[C@@H]1OC(C(=O)N2CCN(Cc3ccccc3)CC2)=C[C@H](c2ccc(Br)cc2)[C@H]1CCCO | 2 | -13 | 13 | 49* | 11
CN1CCN(CCCNC(=O)c2ccc(/C=C3/Sc4ccccc4N(Cc4cccc(Cl)c4)C3=O)cc2)CC1 | . | . | 36 | 57* | .

Source: PubChem BioAssay (The Scripps Research Institute Molecular Screening Center)
